Results as given in the RNAGym collection of RNA variant scans (doi:10.1126/science.aae0568).
Fewer inactive variants are shown than the library holds.

B1: tRNA (parent)
chain: GUUCCGUUGGCGUAAUGGUAACGCGUCUCCCUCCUAAGGAGAAGACUGCGGGUUCGAGUCCCGUACGGAACG

Variants of: B1
Assay: yeast fitness relative to wild type (ratio to wild type); higher = fitter; tRNA-Arg(CCU), competitive growth, 37 C, YPD
Procedure, shortened: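 A pool of Saccharomyces cerevisiae strains, each with a tRNA-Arg(CCU) gene variant at the native genomic locus, was competed in YPD at 37°C for 24 hours across six parallel replicates. The variants had been chemically synthesised at a 3% per-site mutation rate over 69 sites, and gene amplicons before and after competition were read by 100-nucleotide paired-end sequencing. Darwinian fitness relative to wild type rested on changes in genotype frequencies. Genotypes required ≥ 100 starting reads, and estimates < 0.5 were set to 0.5.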

Variant	yeast fitness
C11G C22A C31A C61A	≤ 0.5
U7C A65G	0.95
G6U C62U	0.831
C4A C24G C61A C66U	≤ 0.5
U2A C4U U28A C30U	0.56
A15U C46A U59C	≤ 0.5
A15G A20C C29G G67A	≤ 0.5
C29U U47A A69U	0.679
U3G A14U C30U C55A	≤ 0.5
A65U C66G G68C	≤ 0.5
U13A C27G C34G G48C	≤ 0.5
C4G U47C U59G	≤ 0.5
C31U C33A G50A G68U	0.596
A20C C49U	1.03
G6C U8C C49A	≤ 0.5
C5A C61G	0.609
U3A C11G A14C C62U G67C	≤ 0.5
U3C U7A C29A G58A C61G A70U	0.531
C11A A14G G25C C29G	≤ 0.5
G6C A14C C31G A42U A43G	≤ 0.5
G9C A15G A21G C49G C60A	≤ 0.5
U19G A20U U26A G38C A45G C46G G50A G56C	≤ 0.5
G50C G51A	0.76
C31U C55G A70C	0.535

Variant	yeast fitness
A36C C46G	0.543
A40U C55A G68U	≤ 0.5
A14G G41C C55A	≤ 0.5
U35C G50C	0.703
U3C C22G A70C	0.679
C29A G41A A43C C49U	≤ 0.5
C4A A20U U28A C31U A65U	≤ 0.5
A21C C22G A70C	≤ 0.5
C5A A21U C55A	0.572
U7A G17A A45C U47A G50A	≤ 0.5
G6C U53A C60A	≤ 0.5
A15G U32G U35C A43C	0.585
A36G A42C C49A	0.548
C29U C33A G38A G58C A65U	≤ 0.5
G23A A57G	0.715
G18A C30A U32A U35G	≤ 0.5
G6A U26A C30G U59C	≤ 0.5
A15C C55G	0.593
G25U C29G A42C	≤ 0.5
C5G U19C U32C	0.766
A36G A37U C66A A69U	≤ 0.5
G9A U35A A43C	≤ 0.5
U7G G68C	0.895
G10C G50U	≤ 0.5

Variant	yeast fitness
C4U G41C	0.819
C4G C11U A40C A57U	0.623
U2G C34G G39C	≤ 0.5
A21C C22U	0.664
G18A C31U A70U	0.656
G17C C30G C33G	≤ 0.5
C22G G41C A65U	≤ 0.5
G6C C22A C33G G48C	≤ 0.5
G10C C33A A36U U53A U54A	≤ 0.5
C4U A20G U28C C31U G50C C55U C60G G63A C66U	0.508
A15U C24U U64C	≤ 0.5
U8C A14C C33A C46A	≤ 0.5
A37C A45U G68C	≤ 0.5
U8A C31G C55U G67C	≤ 0.5
U7G C27G A40U G68C	≤ 0.5
U3C G18A C31G	≤ 0.5
A14U G44C G51A G63A A70U	≤ 0.5
U13C C33U	0.744
C30U C61U	0.826
C4G C27U G41C	≤ 0.5
G17A G18A A42C C55U	0.508
G17U U19G A37G C66U A69U	0.561
C29U C31U U54G A65U G67A	0.565
C29A C46G A65G A70U	≤ 0.5

Variant	yeast fitness
A15U A42C A43C	0.561
C24U A40G C60U A65C	≤ 0.5
C5A C11A C24U U26C C29U C31G	≤ 0.5
A20G U28G	0.86
C4U A21G C29G C31U G41A G50C A70C	0.599
A21U G25A	0.757
C11G A42G	0.649
A14U C22U C30U C46U G52C	≤ 0.5
U13C C22G G68C	0.542
C5U C22U G48C C66U	≤ 0.5
A14G C29G C31U	0.6
C4U C22G U28A A36U G51A	≤ 0.5
A43C G52A A70U	≤ 0.5
U7C C55G	0.628
U8A G67A	0.586
C5U G10C C30G C34U A42C G52A	≤ 0.5
C5U G12A A69C	0.724
U7C G41A A42C G50C A65U	≤ 0.5
A21U C60U G67U	≤ 0.5
G17C A70U	0.713
C31U G48A A69U	0.757
G9C C24U U26G C61G	0.504
U13A C27U A70U	0.867
U26C C30U G44C G51A C61U	≤ 0.5

Variant	yeast fitness
A42C C49A C66A	≤ 0.5
C27G A43C A57U	0.599
U8C G38C C49U C62U A69U	0.568
A21C C22U G38C A40C	≤ 0.5
A21G C22G G25A G63A	≤ 0.5
A43C A45G G48A G58A A65U	≤ 0.5
A20U G23A C49U	0.609
G12A G44C C46G	0.61
G41A A57U C60A G68C	≤ 0.5
A42G U54G	0.562
U47C G67U	0.86
U13A G18A A69U	0.618
C29U G48C A65U	≤ 0.5
C55G G68U	0.522
A14C U19A A20C	≤ 0.5
C24G C33U A70G	≤ 0.5
G18C A40C C49G	≤ 0.5
U19C C31G A65U	0.596
C4U G25C C34U A65U	≤ 0.5
U7A G9A U13A	0.6
C11G G12A C61G G68A	0.556
U7G C55G G63A G68C	0.525
G9A C29U U47A A57G	≤ 0.5
C11A U19G A36G	0.521

Variant	yeast fitness
A14U C30U C62G A65G G68C	≤ 0.5
U7G C33U	0.749
G6A A14U C31G G38A	≤ 0.5
A15C A20C C55U	≤ 0.5
U8G C27A C61A	≤ 0.5
A14U U19A C31U	≤ 0.5
C34G A40G C46G C49A U59C	0.55
G25A C34U A65U	0.671
C11A U26G G44A G52A	0.55
G50A A65C	0.887
G9C G17C G39C A70U	≤ 0.5
G67C A69G	0.977
A14C U19C C27A A43G	≤ 0.5
A43U C49A	0.756
C5A C11G C55U C61A	≤ 0.5
C4U C30A A37U G44C U53A	≤ 0.5
U2C C24A C49A	≤ 0.5
U16G G39C A42U U54C C55G U64A	≤ 0.5
C29U G38C A45G G51C	≤ 0.5
C30A G50A A65C	0.628
G39C U47A A57C	≤ 0.5
G17C A42C G68A	≤ 0.5
C11G C27G A70G	≤ 0.5
U2A G41C U59A C61A C66U G68C	≤ 0.5

Variant	yeast fitness
C29U G63C	0.728
C24G G39A	0.643
C31G U32C	0.754
U32G A57U	0.527
C22U C60G U64G	≤ 0.5
U2G U54A C61U A65C G67U	0.576
C34U A40U C61G	≤ 0.5
C4G U7A C29U	0.504
G17C C24A A45C	0.508
A20G C34G A42C A43U	0.604
C24U A36G C55G	≤ 0.5
C11U A36G G48C A65C	0.675
U2C A43U G44C	≤ 0.5
C22A C31U A43U	0.623
C11U C33U G48A	0.58
U8G G12A U32A G50C G52C C55U	≤ 0.5
C5U U13A	0.842
A14G C46A	0.873
C11U G18C C24G C46A	0.537
U32C A40U C55A G56C	≤ 0.5
U32G C49G	0.602
C27U A43C U64C	0.732
U19A U35A A36U C55G G56C	≤ 0.5
